Active and inactive are the calls of the source. The calls are words filed in the database; no cut-off is given here.
Key:
Mus musculus [1] = species: Mus musculus; assay: Induction of adipocyte differentiation in mouse 3T3-F442A cells assessed as triglyceride accumulation at 6 uM on day 9 by oil red O staining relative to control; format: functional, cell-based
Procedure, shortened: (§1)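 Drug was added to 3T3-F442A cells only after clonal expansion was complete. On day 9 cells were fixed in formalin and stained with 0.0021% Oil red O in 60% isopropanol. Dye was extracted with 100% isopropanol and fluorescence read at 495 nm. Data are from four independent experiments, ANOVA with Bonferroni versus control.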

Mus musculus [2] = species: Mus musculus; assay: Induction of adipocyte differentiation in mouse 3T3-F442A cells assessed as triglyceride accumulation at 1 uM on day 9 by oil red O staining relative to control; format: functional, cell-based; procedure, shortened: as §1
[3] = Cytotoxicity against mouse 3T3-F442A cells at 1 uM after 8 days by trypan blue staining
Mus musculus [4] = species: Mus musculus; assay: Induction of preadipocyte differentiation in mouse 3T3-F442A cells assessed as triglyceride accumulation at 0.1 uM after 9 days by oil red O staining relative to control; format: functional, cell-based
Procedure, shortened: (§2)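 Drug was present while 3T3-F442A cells differentiated. On day 9 cells were fixed in 10% formalin and stained with 0.0021% (wt/vol) Oil red O in 60% isopropanol. Cells were dried, dye extracted with 100% isopropanol, and fluorescence read at 495 nm. Data are from three independent experiments, Mann-Whitney U test versus control.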

Mus musculus [5] = species: Mus musculus; assay: Induction of adipocyte differentiation in mouse 3T3-F442A cells assessed as PPARgamma mRNA expression on day 6 by RT-PCR analysis; format: functional, cell-based
Mus musculus [6] = species: Mus musculus; assay: Induction of adipocyte differentiation in mouse 3T3-F442A cells assessed as C/EBPalpha mRNA expression on day 6 by RT-PCR analysis; format: functional, cell-based
Mus musculus [7] = species: Mus musculus; assay: Induction of preadipocyte differentiation in mouse 3T3-F442A cells assessed as triglyceride accumulation at 3 uM after 9 days by oil red O staining relative to control; format: functional, cell-based; procedure, shortened: as §2
3T3-F442A [8] = assay: Induction of preadipocyte differentiation in mouse 3T3-F442A cells assessed as C/EBPalpha mRNA expression on day 6 by RT-PCR analysis
3T3-F442A (Mus musculus) [9] = assay: as above
Mus musculus [10] = species: Mus musculus; assay: Induction of preadipocyte differentiation in mouse 3T3-F442A cells assessed as adiponectin mRNA expression on day 9 by RT-PCR analysis; format: functional, cell-based
Procedure, shortened: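 3T3-F442A preadipocytes were exposed to drug or vehicle from day −7, induced on day 0 and differentiated to day +9, when RNA was taken. Adiponectin mRNA was measured by real-time RT-PCR (42 cycles, 94/55/72°C) against transferrin receptor as calibrator. RNA and cDNA were pooled; there were three independent experiments with triplicate PCR each.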

Mus musculus [11] = species: Mus musculus; assay: Induction of preadipocyte differentiation in mouse 3T3-F442A cells assessed as triglyceride accumulation at 6 uM after 9 days by oil red O staining relative to control; format: functional, cell-based; procedure, shortened: as §2
3T3-F442A [12] = assay: Induction of preadipocyte differentiation in mouse 3T3-F442A cells assessed as PPARgamma mRNA expression on day 4 by RT-PCR analysis
3T3-F442A (Mus musculus) [13] = assay: as above
[14] = Antiproliferative activity against mouse 3T3-F442A cells assessed as [3H]thymidine incorporation at 3 uM; format: functional
Homo sapiens = assay: Antiproliferative activity against human subcutaneous preadipocyte assessed as [3H]thymidine incorporation at 6 uM; format: functional
Procedure, shortened: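 Primary human subcutaneous preadipocytes (collagenase-digested abdominal fat, kept in DMEM-Ham's F-12 1:1 with 10% FBS and 172 µM ascorbate 2-phosphate) were given drug or vehicle for 24 h. [3H]thymidine was then added for a further 24 h, and cells were filter-harvested and counted by beta counter (cpm). There were 4 to 16 replicates per experiment, in at least 3 independent experiments.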

Mus musculus [15] = species: Mus musculus; assay: Antiproliferative activity against mouse 3T3-F442A cells assessed as mtDNA depletion; format: functional, cell-based
Mus musculus [16] = species: Mus musculus; assay: Antiproliferative activity against mouse 3T3-F442A cells assessed as [3H]thymidine incorporation at 0.1 uM; format: functional, cell-based
[17] = Antiproliferative activity against mouse 3T3-F442A cells assessed as [3H]thymidine incorporation at 1 uM; format: functional
[18] = Cytotoxicity against mouse 3T3-F442A cells at 6 uM after 8 days by trypan blue staining
[19] = Antiproliferative activity against mouse 3T3-F442A cells assessed as [3H]thymidine incorporation at 180 uM; format: functional
Mus musculus [20] = species: Mus musculus; assay: Antiproliferative activity against mouse 3T3-F442A cells assessed as [3H]thymidine incorporation; format: functional, cell-based
[21] = Antiproliferative activity against mouse 3T3-F442A cells assessed as [3H]thymidine incorporation at 6 uM; format: functional

Cc1cn([C@H]2C[C@H](N=[N+]=[N-])[C@@H](CO)O2)c(=O)[nH]c1=O [ZIDOVUDINE]
Activity (Mus musculus [1]): inactive | Activity (Mus musculus [2]): inactive | Activity [3]: Non-toxic | Activity (Mus musculus [4]): inactive | Activity (Mus musculus [5]): inactive | Activity (Mus musculus [6]): inactive | Activity (Mus musculus [7]): inactive | Activity (3T3-F442A [8]): Active | Activity (3T3-F442A (Mus musculus) [9]): Active | Activity (Mus musculus [10]): Active | Activity (Mus musculus [11]): Active | Activity (3T3-F442A [12]): Active | Activity (3T3-F442A (Mus musculus) [13]): Active | Activity [14]: 30% | Activity (Homo sapiens): Active | Activity (Mus musculus [15]): inactive | Activity (Mus musculus [16]): inactive | Activity [17]: 30% | Activity [18]: Non-toxic | Activity [19]: 30% | Activity (Mus musculus [20]): Active | Activity [21]: 30%

— ChEMBL document CHEMBL1629547, “Zidovudine impairs adipogenic differentiation through inhibition of clonal expansion” (Antimicrob Agents Chemother, 2008)
